Consider eleven compounds from ChEMBL document CHEMBL1811759, “Synthesis and topoisomerase I inhibitory activity of a novel diazaindeno[2,1-b]phenanthrene analogue of Lamellarin D” (Bioorg Med Chem, 2011).

Test [1] concerns NCI-H460. The experiment in a line: Antiproliferative activity against human NCI-H460 cells after 1 hr by coulter counter analysis. Type of test: functional, cell-based. Particulars: NCI-H460, 1 h. In outline:
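NCI-H460 NSCLC cells in RPMI-1640 + 10% foetal calf serum; log-phase cells seeded in duplicate, drug added 24 h after seeding for 1 h, then counted (Coulter counter) 72 h later. IC50 = concentration giving 50% decrease in cell growth vs untreated control.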

The target in test [2] is T1, DNA topoisomerase 1 (Homo sapiens) (UniProt P11387).
T1 sequence (whole entry): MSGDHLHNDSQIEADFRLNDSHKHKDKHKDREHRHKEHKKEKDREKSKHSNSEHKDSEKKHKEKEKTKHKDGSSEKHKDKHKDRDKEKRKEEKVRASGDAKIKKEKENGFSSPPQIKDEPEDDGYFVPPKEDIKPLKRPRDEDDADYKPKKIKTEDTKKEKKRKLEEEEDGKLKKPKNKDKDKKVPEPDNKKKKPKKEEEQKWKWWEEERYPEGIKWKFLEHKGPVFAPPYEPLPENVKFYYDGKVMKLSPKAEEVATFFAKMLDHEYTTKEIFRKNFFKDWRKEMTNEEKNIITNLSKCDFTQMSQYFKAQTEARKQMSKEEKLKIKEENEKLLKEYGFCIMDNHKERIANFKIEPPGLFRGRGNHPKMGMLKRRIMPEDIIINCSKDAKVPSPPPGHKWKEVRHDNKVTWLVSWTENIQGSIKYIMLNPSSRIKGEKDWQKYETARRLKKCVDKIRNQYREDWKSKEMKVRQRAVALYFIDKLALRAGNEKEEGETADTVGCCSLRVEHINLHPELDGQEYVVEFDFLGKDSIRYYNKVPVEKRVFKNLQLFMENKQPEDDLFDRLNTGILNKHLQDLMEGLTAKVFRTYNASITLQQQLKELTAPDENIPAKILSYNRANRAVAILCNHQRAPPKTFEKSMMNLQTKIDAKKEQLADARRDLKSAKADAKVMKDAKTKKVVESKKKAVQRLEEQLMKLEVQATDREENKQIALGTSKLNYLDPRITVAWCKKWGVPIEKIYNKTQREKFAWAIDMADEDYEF
The experiment in a line: Stimulation of human recombinant DNA topoisomerase 1-mediated 751-bp BamHI-EcoRV fragment of SV40 DNA cleavage at 1 to 50 uM after 30 mins by polyacrylamide gel-electrophoresis. In outline: (§1)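 Gel-purified 751-bp BamHI–EcoRV SV40 DNA fragment, uniquely 3'-end labeled (10,000 cpm/sample), incubated with full-length human recombinant topoisomerase I in 10 mM Tris–HCl pH 7.6, 150 mM KCl, 5 mM MgCl2, 0.1 mM DTT, 30 min, 37 °C. Stopped with 0.5% SDS plus 0.3 mg/mL proteinase K (45 min, 42 °C); products resolved on denaturing 8% polyacrylamide/TBE gel.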

Test [3] has as its system NCI-H460. The experiment in a line: Antiproliferative activity against human NCI-H460 cells after 72 hrs by coulter counter analysis. Particulars: NCI-H460, 72 h. In kind it is functional, cell-based. The method, boiled down: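 NCI-H460 cells grown in RPMI-1640 with 10% foetal calf serum; log-phase cells seeded in duplicate, exposed 24 h post-seeding for 72 h continuously, counted by Coulter counter at end of exposure. IC50 taken as concentration halving cell growth relative to untreated control.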

The target of test [4] is T1, DNA topoisomerase 1 (Homo sapiens). The experiment in a line: Stimulation of human recombinant DNA topoisomerase 1-mediated 751-bp BamHI-EcoRV fragment of SV40 DNA cleavage at 100 uM after 30 mins by polyacrylamide gel-electrophoresis. In outline:
as §1

The source made the active and inactive calls. No cut-off for these calls is given here.

Consider `COc1cc(-c2[nH]c(=O)c3c(c2-c2ccc(OC(C)C)c(OC)c2)c2ccccc2n3C)ccc1OC(C)C`, for which, in the test on NCI-H460 [1], the concentration for half-maximal inhibition (IC50) came out at 60.8 µM. In the test with NCI-H460 [1], `COc1cc(-c2[nH]c(=O)c3c(c2-c2ccc(O)c(OC)c2)c2cc(OC)c(O)cc2n3Cc2ccccc2)ccc1O` yielded an IC50 of 119 µM. For the same compound, the result in test [2] was inactive. `COc1cc2c3c(-c4ccc(OC(C)C)c(OC)c4)c(-c4ccc(OC(C)C)c(OC)c4)[nH]c(=O)c3n(Cc3ccccc3)c2cc1OCc1ccccc1` showed a concentration for half-maximal inhibition (IC50) in the test on NCI-H460 [1] above 150 µM. Besides, in test [2], the outcome was inactive. `COc1cc(-c2[nH]c(=O)c3c(c2-c2ccc(O)c(OC)c2)c2ccccc2n3C)ccc1O` came in with an IC50 in the test with NCI-H460 [1] of 60.8 µM. As for `CC[C@@]1(O)C(=O)OCc2c1cc1n(c2=O)Cc2cc3c(CN(C)C)c(O)ccc3nc2-1` [TOPOTECAN], the results for the IC50 with NCI-H460 [1] and with NCI-H460 [3] were 1.75 µM and 0.016 µM, respectively. Take `Cn1c2ccccc2c2cc3n(c(=O)c21)COc1ccccc1-3`: it took 118 µM to reach half-maximal inhibition in the test with NCI-H460 [1] (IC50).

For `COc1cc(-c2c3c4cc(OC)c(O)cc4oc(=O)c3n3ccc4cc(O)c(OC)cc4c23)ccc1O` [LAMELLARIN D], the IC50 in the test with NCI-H460 [1] is 0.066 µM; with NCI-H460 [3] it was 0.003 µM. Also, in test [2], the outcome was Active. Consider `CCc1c2c(nc3ccc(O)cc13)-c1cc3c(c(=O)n1C2)COC(=O)[C@]3(O)CC`, for which, in test [2], the result was Active.

Take `COc1cc(-c2c3n(c(=O)c4c2c2cc(OC)c(O)cc2n4C)COc2cc(O)c(OC)cc2-3)ccc1O`: the IC50 in the test on NCI-H460 [1] worked out at 4.02 µM; in the test on NCI-H460 [3], 0.35 µM. The outcome in test [4] was Active. `COc1cc(-c2[nH]c(=O)c3[nH]c4cc(O)c(OC)cc4c3c2-c2ccc(O)c(OC)c2)ccc1O` gave a half-maximal inhibitory concentration (IC50) in the test on NCI-H460 [1] of 60.8 µM. Further, the outcome in test [2] was inactive. Consider `COc1cc(-c2[nH]c(=O)c3[nH]c4cc(OC)c(O)cc4c3c2-c2ccc(O)c(OC)c2)ccc1O`, for which the IC50 with NCI-H460 [1] was 60.8 µM.
